Here are results for 16 compounds from ChEMBL document CHEMBL1138907, “Synthesis, hydrolyses and dermal delivery of N-alkyl-N-alkyloxycarbonylaminomethyl (NANAOCAM) derivatives of phenol, imide and thiol containing drugs” (Bioorg Med Chem Lett, 2006).

Converted amounts (≈) assume the structure as drawn. Bounds are passed on as bounds.

The nature of data set [1]: Half life of the compound. Type of data set: ADME. The essentials: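 Hydrolysis in aqueous buffer, followed by UV absorbance in a cuvette at about 10^-5 M final substrate. For the phenol derivatives, runs were at 46 °C in pH 8.8 buffer because hydrolysis at 32 °C was too slow. Half-lives were taken from plots of log(A∞ − At), or its negative, versus time.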
Data set [2] can be described thus: Aqueous solubility of the compound. Type of data set: physicochemical. The following applies: water.
Data set [3] can be described thus: Solubility in IPM. It counts as physicochemical.
The nature of data set [4]: Dissociation constant, pKa of the compound. It counts as physicochemical.
Data set [5] in a line: Ratio for partition coefficient, log K in IPM to buffer at pH 4. Type of data set: physicochemical. The following applies: IPM/pH 4.0 buffer.

As usually defined, the half-life is the time in which the quantity being followed falls by half. A higher half-life goes with slow decline. As a reminder, the solubility is the dissolved amount per volume that the medium holds. For orientation: pKa means the negative logarithm of the acid dissociation constant. Low values mean a stronger acid or weaker base, high ones a weaker acid or stronger base. `COC(=O)N(C)Cn1cnc2c1c(=O)n(C)c(=O)n2C`: the half-life in data set [1] stood at 420 min. The solubility in data set [2] was determined as 9.33 mM (≈ 2620 µg/mL); in data set [3] (IPM, read-out: Solubility), 2690 µM (≈ 757 µg/mL). This compound also yielded a pKa in data set [4] of 8.6. The “log K” value in data set [5] is -0.04.

For the compound `COC(=O)N(C)COc1ccc(C=O)cc1`, the half-life in data set [1] was determined as 75 min. In data set [4], this compound yielded a pKa of 7.66.

In the case of `COC(=O)N(COc1ccc([N+](=O)[O-])cc1)c1ccccc1`, the half-life in data set [1] amounted to 519 min.

As for `CCOC(=O)c1ccc(N(COc2ccc([N+](=O)[O-])cc2)C(=O)OC)cc1`, in data set [1], the half-life was > 1440 min.

As to `Cn1c(=O)c2[nH]cnc2n(C)c1=O.O` [THEOPHYLLINE], the solubility came out at 46 mM in data set [2] and 340 µM in data set [3] (IPM, read-out: Solubility). The “log K” value in data set [5] is on record as -0.51.

In turn, `COC(=O)N(C)CSc1[nH]cnc2ncnc1-2` gave a half-life in data set [1] of 19 min. The solubility is 1.45 mM (≈ 367 µg/mL) in data set [2] and 1350 µM (≈ 342 µg/mL) in data set [3] (IPM, read-out: Solubility). This compound also showed a pKa in data set [4] of 7.5. Also, the “log K” value in data set [5] was found to be 0.03.

`COC(=O)N(C)COc1ccc(NC(C)=O)cc1`: the half-life in data set [1] stood at 3600 min. Moreover, the solubility was 45.7 mM (≈ 11500 µg/mL) in data set [2] and 14100 µM (≈ 3560 µg/mL) in data set [3] (IPM, read-out: Solubility). This compound registered a pKa in data set [4] of 9.5. Also, the “log K” value in data set [5] is listed as -0.45.

In the case of `COC(=O)N(C)COC(=O)c1ccc(N(C)C)cc1`, in data set [1], the half-life turned out to be 0.22 min. The compound also displayed a pKa in data set [4] of 5.03.

As for `CC(=O)Nc1ccc(O)cc1` [ACETAMINOPHEN], the solubility stood at 100 mM (≈ 15100 µg/mL) in data set [2] and 1910 µM (≈ 289 µg/mL) in data set [3]. In data set [5], the “log K” value is given as -1.72.

`COC(=O)N(C)COc1ccccc1C=O` came in with a half-life in data set [1] of 12 min. In addition, the pKa in data set [4] was 6.79.

In data set [1], `COC(=O)c1ccc(OCN(C)C(=O)OC)cc1` displayed a half-life of 290 min. The pKa in data set [4] turned out to be 8.47.

Turning to `COC(=O)N(COc1ccc([N+](=O)[O-])cc1)c1ccc(OC)cc1`, the half-life in data set [1] was 400 min.

`COC(=O)N(C)COc1ccc(C#N)cc1` showed a half-life in data set [1] of 149 min. This compound also had a pKa in data set [4] of 7.95.

Turning to `COC(=O)N(C)COc1ccc(C(C)=O)cc1`, in data set [1], the half-life was 189 min. This compound came in with a pKa in data set [4] of 8.05.

For `COC(=O)N(C)COc1ccc([N+](=O)[O-])cc1`, the half-life in data set [1] stood at 22 min. The same compound came in with a pKa in data set [4] of 7.14.

Regarding `Sc1ncnc2nc[nH]c12` [MERCAPTOPURINE ANHYDROUS], the solubility amounted to 1.12 mM (≈ 170 µg/mL) in data set [2] and 20 µM (≈ 3.04 µg/mL) in data set [3] (IPM, read-out: Solubility). Moreover, the “log K” value in data set [5] is reported as -1.75.
